The source made the active and inactive calls. The calls are words filed in the database; no cut-off is given here.

Data set [1] relates to CC(C)(C)OC(=O)NCC[C@H](NC(=O)[C@H](CC1CCCCC1)NC(=O)N1CCOCC1)C(=O)NCCNC(=O)OCC1c2ccccc2-c2ccccc21. Briefly: Activity at recombinant cathepsin B. In outline: (§1)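 Active-site-titrated (E-64) recombinant human cathepsins B, L, S and in-house cathepsin K, 10 nM final in pH 6.5 acetate/HEPES buffer with 300 mM NaCl, 0.001% Pluronic and L-cysteine; DMSO-dissolved Cy7/BHQ-3 quenched substrate 0.8–40 µM final (DMSO ≤1%); fluorescence read at 25 °C (λex 710, λem 767 nm); steady-state data fitted by non-linear least squares to Michaelis–Menten with substrate inhibition.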

Data set [2] shares this test system. Briefly: Ratio of Kcat/Km for recombinant cathepsin B. The procedure, abridged: as §1
Data set [3] deals with Stromelysin-1 (Homo sapiens) (UniProt P08254). The data set can be described thus: Activity at MMP3. In outline: (§2)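 Recombinant protease (10–40 nM final) incubated with 60.0 µM probe substrate; NIR fluorescence of cleaved quenched probe measured as in the in vitro cathepsin assay (λex 710 nm, λem 767 nm).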
Data set [4] concerns the target Neutrophil collagenase (Homo sapiens) (UniProt P22894). The data set can be described thus: Activity at MMP8. In outline: as §2
Data set [5] addresses Matrix metalloproteinase-9 (Homo sapiens) (UniProt P14780). The data set can be described thus: Activity at MMP9. In outline: as §2
Data set [6] concerns the target Matrix metalloproteinase-14 (Homo sapiens) (UniProt P50281). Briefly: Activity at MMP14. The procedure, abridged: as §2
Data set [7] deals with Mus musculus. Briefly: Activity at cathepsin S in zymosan-induced inflammatory paw edema mouse model assessed as ipsi/contralateral paw fluorescent signal at 20 uM, iv after 10 mins. The class given is functional, organism-based. In outline:
(§3)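 Mice given zymosan in one hind paw (n = 3); 24 h later 20 µM probe in PBS iv via tail vein (800 nmol/kg). Under 1.5–2% isoflurane, body temperature held with heating pads; tail and upper body masked; images at 10 min, 1, 3, 6, 24 h; identical ROIs over both hind paws, ipsi/contralateral ratio.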

The test system of data set [8] is Mus musculus. Briefly: Activity at cathepsin S in zymosan-induced inflammatory paw edema mouse model assessed as ipsi/contralateral paw fluorescent signal at 20 uM, iv after 180 mins. Format: functional, organism-based. In outline: as §3
Data set [9] concerns Mus musculus. Briefly: Activity at cathepsin S in zymosan-induced inflammatory paw edema mouse model assessed as ipsi/contralateral paw fluorescent signal at 13.3 uM, iv after 24 hrs. Format: functional, organism-based.
Data set [10] relates to Mus musculus. Briefly: Activity at cathepsin S in zymosan-induced inflammatory paw edema mouse model assessed as ipsi/contralateral paw fluorescent signal at 20 uM, iv in presence of Dexamethasone. Format: functional, organism-based. In outline:
(§4)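 Zymosan paw inflammation; groups n = 3. Dexamethasone 10 mg/kg oral in 0.6% methylcellulose/0.5% Tween80 1 day before zymosan, shortly after, and 1 h before probe; or E-64 10 or 30 mg/kg ip in 40% DMSO/PBS 2 days and 1 day before, shortly after zymosan, and 1 h before probe. Probe 20 µM iv (800 nmol/kg) 24 h post-zymosan; ipsi/contralateral paw fluorescence imaged.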

In data set [11] the test system is Mus musculus. The data set can be described thus: Activity at cathepsin S in zymosan-induced inflammatory paw edema mouse model assessed as ipsi/contralateral paw fluorescent signal at 20 uM, iv in presence of 10 to 30 ug/ml E-64. The class given is functional, organism-based. Conditions: in the assay text read “10 to 30 mg/kg” for “10 to 30 ug/ml”. The procedure, abridged:
as §4

Chain of Stromelysin-1 (Homo sapiens) (P08254 100-477 limits assumed): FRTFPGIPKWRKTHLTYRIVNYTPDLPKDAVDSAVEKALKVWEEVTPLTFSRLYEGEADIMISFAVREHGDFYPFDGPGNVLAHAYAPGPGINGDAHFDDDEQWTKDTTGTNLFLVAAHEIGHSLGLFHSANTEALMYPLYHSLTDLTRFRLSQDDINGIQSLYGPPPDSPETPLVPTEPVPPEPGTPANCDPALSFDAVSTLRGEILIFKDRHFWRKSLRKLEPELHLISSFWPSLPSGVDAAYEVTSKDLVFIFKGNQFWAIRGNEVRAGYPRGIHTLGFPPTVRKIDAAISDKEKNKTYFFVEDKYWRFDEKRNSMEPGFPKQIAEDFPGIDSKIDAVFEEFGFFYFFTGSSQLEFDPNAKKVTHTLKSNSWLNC
Chain of Neutrophil collagenase (Homo sapiens) (P22894 101-467 limits assumed): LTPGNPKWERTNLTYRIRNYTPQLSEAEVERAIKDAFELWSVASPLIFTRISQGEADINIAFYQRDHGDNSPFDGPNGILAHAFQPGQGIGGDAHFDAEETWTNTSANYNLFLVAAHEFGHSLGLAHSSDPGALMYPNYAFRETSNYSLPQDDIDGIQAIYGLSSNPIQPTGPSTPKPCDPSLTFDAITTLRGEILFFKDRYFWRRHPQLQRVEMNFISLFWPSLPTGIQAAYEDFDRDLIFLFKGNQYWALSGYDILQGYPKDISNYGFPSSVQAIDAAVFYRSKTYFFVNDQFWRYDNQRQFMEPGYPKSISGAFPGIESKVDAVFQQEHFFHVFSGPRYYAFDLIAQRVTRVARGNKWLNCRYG
Chain of Matrix metalloproteinase-9 (Homo sapiens) (P14780 whole entry): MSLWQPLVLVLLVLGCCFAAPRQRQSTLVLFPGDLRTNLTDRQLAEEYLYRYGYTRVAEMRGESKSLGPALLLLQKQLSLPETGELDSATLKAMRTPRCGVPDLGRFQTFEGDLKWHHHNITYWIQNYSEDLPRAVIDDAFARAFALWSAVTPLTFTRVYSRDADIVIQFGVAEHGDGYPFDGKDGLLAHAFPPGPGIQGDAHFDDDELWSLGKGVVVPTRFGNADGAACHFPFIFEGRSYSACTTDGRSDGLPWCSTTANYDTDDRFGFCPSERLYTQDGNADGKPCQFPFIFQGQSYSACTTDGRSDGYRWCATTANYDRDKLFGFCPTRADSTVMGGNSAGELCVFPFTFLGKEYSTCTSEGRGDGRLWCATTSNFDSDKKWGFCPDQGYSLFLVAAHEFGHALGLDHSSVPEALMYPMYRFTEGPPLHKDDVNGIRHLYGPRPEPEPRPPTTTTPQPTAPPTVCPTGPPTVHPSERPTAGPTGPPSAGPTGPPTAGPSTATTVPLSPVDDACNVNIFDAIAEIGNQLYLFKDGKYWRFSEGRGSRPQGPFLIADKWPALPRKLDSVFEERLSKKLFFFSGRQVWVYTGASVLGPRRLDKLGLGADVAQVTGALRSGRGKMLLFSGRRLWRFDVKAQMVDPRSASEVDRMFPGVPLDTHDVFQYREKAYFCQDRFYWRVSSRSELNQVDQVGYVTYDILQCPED

Broadly, the Km is the substrate concentration at which the rate is half of its maximum. One may read the kcat/Km as the turnover number divided by the Michaelis constant. In the case of “Cathepsin B (Homo sapiens) (from UniProt P07858)”, the Km in data set [1] was 3.2 mM. In [2], the kcat/Km was found to be 332 M⁻¹ s⁻¹.

As to `CCN(CC)c1ccc2nc3ccc(/N=N/c4ccc(N(C)CCCC(=O)NCCNC(=O)[C@H](CCNC(=O)CCCCCN5\C(=C/C=C/C=C/C=C/C6N(CC)c7ccc(S(=O)(=O)O)cc7C6(C)C)C(C)(C)c6cc(S(=O)(=O)[O-])ccc65)NC(=O)[C@H](CC5CCCCC5)NC(=O)N5CCOCC5)cc4)cc3[n+](-c3ccccc3)c2c1` (stereo partly specified), the outcome (in data set [3]; in data set [4]; in data set [5]; in data set [6]; in the data set on Mus musculus [10]; in the data set with Mus musculus [11]) was inactive. Further, the result in the data set with Mus musculus [7], with Mus musculus [8] and in the data set with Mus musculus [9] was Active.

The values above are taken from ChEMBL document CHEMBL1667743, “Functional in vivo imaging of cysteine cathepsin activity in murine model of inflammation” (Bioorg Med Chem, 2011).
